# Where two headings read alike, the source gives them in different places.
# Key:
# Format in all cases: in vivo, mouse
# [1] = system: U87 MG tumor; assay: Autoradiography of resected tissues
# Procedure, shortened: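 U87 MG tumour-bearing mice got the 18F-labelled fluorescent PARP1 tracer alone, or the tracer 30 min after Olaparib as a blocking agent. Tumour, brain and muscle were resected, and tumour slices were imaged by autoradiography beside H&E staining. Tissue/muscle ratios were calculated for tumours and brains in the non-blocked and blocked groups.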
# [2] = system: U87 MG glioblastoma xenografts; assay: Small animal PET imaging of U87 MG glioblastoma xenografts
# Procedure, shortened: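 Mice carrying U87 MG xenografts in the right shoulder were given 100–200 μl tracer (80–160 mCi/μmol), e.g. 200 μCi in 100 μl 15 % PEG300/85 % 0.9 % saline. PET/CT gave coronal and axial reconstructions, and tumour uptake and SUV were derived. Blocked mice were pre-injected with a 50-fold excess of Olaparib (3.7 μmol in 100 μl of the same vehicle).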
# [3] = system: U87 MG glioblastoma xenografts; assay: Biodistribution study in tumor xenograft mice
# Procedure, shortened: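 Tumour xenograft mice were injected with the tracer, with or without Olaparib pre-injection. Mice were euthanized at 90 min p.i. and organ radioactivity was counted, expressed as %ID/g (n = 4, mean ± SD). Tumour-to-non-target tissue ratios, including tumour/brain and tumour/muscle, were calculated.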
# [4] = Ex vivo blood half-life; settings: tail vein injection, 27 μCi, 100 μl
# Procedure, shortened: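 For blood clearance, the tracer was given by tail vein. Blood was collected at 5, 15, 30, 60 and 120 min, weighed and γ-counted, and expressed as %IA/g (n = 4). A weighted t1/2 was derived.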
# [5] = system: U87 MG tumor; settings: for Tumor to brain ratio: ex vivo
# [6] = blocked, pre-injection of Olaparib
smiles,measurement,setting,value
CC1=CC(C)=[N+]2C1=Cc1ccc(CCC(=O)N3CCN(C(=O)c4cc(Cc5n[nH]c(=O)c6ccccc56)ccc4F)CC3)n1[B-]2(F)[18F] (stereo not drawn) [[^18F]PARPi-FL],Lowering of tumor to muscle ratio by blocking,[1]; Olaparib blocking,approximately 66%
same,Overall reduction of tumor uptake in blocked mice (autoradiography),[1]; Olaparib injected 30 min before tracer,80±12%
same,Brain to muscle ratio (autoradiography),[1]; Olaparib-blocked mice,1.02±0.22
same,Tumor to muscle ratio (autoradiography),[1]; Olaparib-blocked mice,2.6±1.6
same,Brain to muscle ratio (autoradiography),[1]; non-blocked mice,0.87± 0.48
same,Tumor to muscle ratio (autoradiography),[1]; non-blocked mice,7.5±0.9
same,Organ uptake / excretion seen by PET,[2]; PET imaging,high uptake in the liver and in the intestinal tract
same,Standardized uptake value (SUV) in U87 MG tumors,[2]; non-blocked,1.10±0.53
same,Uptake in U87 MG tumors,[2]; non-blocked,0.78±0.1
same,Standardized uptake value (SUV) in U87 MG tumors,[2]; pre-injection of an excess of Olaparib (50-fold),0.10±0.06
same,Tumor to muscle ratio,[3]; 90 min post injection,4±0.6
same,Metabolic stability in vivo (defluorination),"[3]; U87 MG xenograft-bearing mice, bone uptake",quick metabolic defluorination
same,Tumor to brain tissue ratio,[3]; biodistribution,12±2.1
same,Reduction of uptake in blocked U87 MG tumors,[3]; blocked U87 MG tumors,84%
same,Kidneys uptake,[3]; [6],0.4±0.1 %ID/g
same,Liver uptake,[3]; [6],2.02± 0.2 %ID/g
same,Kidneys uptake,[3]; non-blocked,0.7±0.1 %ID/g
same,Liver uptake,[3]; non-blocked,3.8±0.4 %ID/g
same,Tumor uptake,"[3]; positive control group (non-blocked), 90 min p.i.",0.78±0.1 %ID/g
same,"Blood half-life, weighted t1/2",[4],15.6 min
same,Reduction of tumor uptake in Olaparib-blocked organs,[5]; autoradiography,66±9%
same,Tumor to brain ratio,[5]; autoradiography,ninefold
same,Reduction of tumor uptake in Olaparib-blocked organs,[5]; surface fluorescence imaging,74±12%
same,Tumor to brain ratio,[5]; surface fluorescence imaging,sevenfold
